Screens: PubChem BioAssay, several laboratories
Shown are actives, neighbours in structure and some others; about 1.4% of the full set was active somewhere.
Arr AP2 block = human beta-arrestin and AP2 interaction inhibition | inhibition, % at 10 µM | 340,000 tested, 0.31% active | AID 504490 | FITC-arrestin peptide / GST-AP2 beads, flow cytometry; AP2 beta2 appendage carries R879A mutation;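 active = inhibition above a set limit, near 3 SD of compounds lacking own fluorescence, cut at about 54% in these data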
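test system = AP2 appendage R879A on GSH beads | buffer or medium = PBS plus Tween 20 (0.05%) and BSA (0.1%) | incubation = 12 min plus 1 h, RT | detection = bead flow cytometry, FITC channel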
DAGLB inh = blocks human DAGLB lipase activity | inhibition, % at 5.17 µM | 340,000 tested, 0.059% active | HEK293T DAGLB membrane lysate, EnzChek fluorogenic substrate | Q8NCG7; in the data active = inhibition above about 34%
MOR-DOR inv ag = mu-delta opioid heterodimer inverse agonism | AID 504357 | cell-based MOR-DOR heterodimer luminescence | 340,000 tested, 0.21% active | inhibition, % at 9.3 µM; in the data active = inhibition above about 22%, passing the limit was not always enough
HTR5A inv ag = HTR5A inverse agonism, opioid heterodimer counter-screen | P47898 | HTR5A cell line, luminescence | inhibition, % at 9.3 µM | 340,000 tested, 0.083% active | AID 504634; in the data active = inhibition mostly above about 23%, no sharp cut-off; inactive = mostly below about 18%
Target sequence (P47898 whole entry, looked up): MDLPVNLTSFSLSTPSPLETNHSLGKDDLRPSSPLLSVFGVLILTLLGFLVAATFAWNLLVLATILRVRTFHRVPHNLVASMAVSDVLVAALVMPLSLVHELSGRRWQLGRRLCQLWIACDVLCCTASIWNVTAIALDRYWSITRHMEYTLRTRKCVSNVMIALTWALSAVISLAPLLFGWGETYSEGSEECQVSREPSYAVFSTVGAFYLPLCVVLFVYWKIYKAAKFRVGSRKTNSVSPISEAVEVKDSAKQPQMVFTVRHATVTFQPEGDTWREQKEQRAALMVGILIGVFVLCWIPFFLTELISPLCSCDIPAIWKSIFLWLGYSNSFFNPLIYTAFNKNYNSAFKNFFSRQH
HTR5A ag = HTR5A agonism, opioid heterodimer counter-screen | 340,000 tested, 0.61% active | activation, % at 9.3 µM | HTR5A agonist assay, luminescence, cell-based | P47898; in the data active = activation mostly above about 9.5%, no sharp cut-off; inactive = mostly below about 7.6%
MOR-DOR ag = agonists of human mu-delta opioid receptor heterodimerization | P35372+P41143 | cells, OPRM1-OPRD1 heterodimerization, luminescence | activation, % at 9.3 µM | 340,000 tested, 0.3% active | AID 504326
OPRM1-D1 ag cf = confirmation of human OPRM1-OPRD1 heterodimerization agonists; shares compounds with MOR-DOR ag; cells, MOR-DOR heterodimerization, luminescence complementation; activation, % at 9.3 µM; 830 tested, 45% active
HTR5A ag ctr2 = HTR5A agonism, opioid heterodimer counter-screen; 830 tested, 8% active; HTR5A agonist counterscreen, cell luminescence; AID 504905; activation, % at 9.3 µM; shares compounds with MOR-DOR ag; in the data active = activation above about 17%
A number is an active result; n = inactive; x = not tested or not shown. Rule as the data show it, unless noted: active = activation above about 18%; inactive = the rest.

SMILES | Arr AP2 block | DAGLB inh | MOR-DOR inv ag | HTR5A inv ag | HTR5A ag | MOR-DOR ag | OPRM1-D1 ag cf | HTR5A ag ctr2
COC(=O)C1=C(C)N(Cc2ccccc2)C(=NCc2cccc(C(F)(F)F)c2)N[C@H]1c1cccc(C(F)(F)F)c1 | n | n | n | n | n | 45 | n | n
CCN(CC)C(=O)C1=C(C)N(Cc2ccccc2)C(=O)C(CC(=O)NC2CC2)C1 (stereo unspecified) | x | n | x | x | x | x | x | x
O=C(Nc1ccccc1Cl)C(Cl)C(=O)c1ccccc1 (stereo unspecified) | n | n | 52 | n | n | n | x | x
Cc1ccc(NC(=O)c2ccc([N+](=O)[O-])s2)cc1S(=O)(=O)N1CCOCC1 | n | n | n | n | n | n | x | x
O=C(c1ccc(OC2CCN(Cc3ccc(F)cc3)CC2)cc1)N1CCCC1 | n | n | n | n | 10 | n | x | x
Cc1ccc([C@H]2C[C@H](n3cc(C4CC4)nn3)[C@@H](O)CN2C(=O)C2CCCCC2)cc1 | x | n | x | x | x | x | x | x
CC(=O)c1ccc(S(=O)(=O)NCCOc2ccccc2)cc1 | x | n | x | x | x | x | x | x
Cc1cc(C(=O)NNc2ccccc2F)no1 | n | n | n | n | n | n | x | x
CC(=O)c1ccc(S(=O)(=O)NCc2ccc(C(=O)NCC(c3ccccc3)N(C)C)cc2)cc1 (stereo unspecified) | n | n | n | n | n | 55 | 49 | n
CN(C)CCC1(c2ccccc2)CCN(C)C1=O (stereo unspecified) | x | n | x | x | x | x | x | x
CCN1CCN(c2c(S(=O)(=O)c3ccc(C)c(C)c3)cnc3ccc(F)cc23)CC1 | n | n | n | n | n | 53 | n | n
COC(=O)C1=C(C)N(Cc2ccccc2)C(=NCc2cccc(C(F)(F)F)c2)N[C@H]1c1cccc(F)c1 | n | n | n | n | n | 23 | n | 21
CCc1cc2ccc(OC)cc2nc1SCC(=O)Nc1cc(C)on1 | n | n | n | n | n | 22 | n | 20
COc1cccc(C2c3[nH]c4ccccc4c3C[C@H]3C(=O)N(CCCOC(C)C)CC(=O)N23)c1 (stereo partly specified) | n | n | n | n | n | 18 | n | n
O=C(COC(=O)CCN1C(=O)c2ccccc2C1=O)Nc1ccccc1[N+](=O)[O-] | n | n | n | n | 11 | n | x | x
COc1ccc(S(=O)(=O)N2CCOCC2)cc1C(=O)NCc1c(C)nn(Cc2ccccc2)c1C | n | n | n | n | n | n | x | x
CN(C)CCNCCCNc1c2ccccc2nc2cccc([N+](=O)[O-])c12 | n | n | n | n | n | n | x | x
CN(C)CCCN(C(=O)c1ccc(S(=O)(=O)N2CCc3ccccc3C2)cc1)c1nc2c(F)cccc2s1 | n | n | n | n | n | 107 | n | n
O=C(CCCCC(=O)NN=Cc1ccc(Cl)cc1)NN=Cc1ccc(Cl)cc1 | n | n | n | n | n | n | x | x
COCC(=O)Oc1cc(-c2ccc(C)cc2C)c(OC(=O)COC)c(-c2ccc(C)cc2C)c1 | x | n | x | x | x | x | x | x
COc1cc(/C=C2\N=C3CCCCCN3C2=O)ccc1O | n | n | n | n | n | n | x | x
CCn1cc(CN2CCC(n3nccc3NC(=O)CCc3ccccc3)CC2)cn1 | n | n | n | n | n | 31 | n | n
CCNC(=O)c1cccc(NC(=O)c2cc(C3CC3)nc3c2cnn3C(C)C)c1 | n | n | n | n | n | n | x | x
CCCN1CCN(CC(=O)NCC(=O)Nc2cccc(C)c2C)CC1 | n | n | n | n | n | n | x | x
CCCC(NCC(O)COc1ccc(-c2ccccc2)cc1)c1ccccc1 (stereo unspecified) | n | n | n | n | n | 22 | n | n
SMILES | Arr AP2 block | DAGLB inh | MOR-DOR inv ag | HTR5A inv ag | HTR5A ag | MOR-DOR ag | OPRM1-D1 ag cf | HTR5A ag ctr2
Cc1cc(/C=C2\SC(=Nc3ccccc3)NC2=O)c(C)n1-c1ccc(S(N)(=O)=O)cc1 | n | n | n | n | n | 120 | 140 | n
CCCCCCCN(c1ccccc1)[C@@H]1C[C@H]2CCCC(=O)N3CC[C@@H](C1)[C@@H]23 | n | n | n | n | n | 19 | n | n
Cc1ccc(N(CC(=O)NCC2CCCO2)S(=O)(=O)c2ccccc2)c(C)c1 (stereo unspecified) | n | n | n | n | 14.0 | n | x | x
CC(=O)c1c(C)[nH]c(C(=O)OCC(=O)NC(C)c2ccccc2)c1C (stereo unspecified) | x | n | x | x | x | x | x | x
CN(C)C(CNC(=O)c1cc2ccccc2oc1=O)c1ccccc1 (stereo unspecified) | n | n | n | n | n | 31 | 133 | n
CC(C)C[C@@H](CN)NC(=O)c1nc[nH]c1C(=O)N[C@@H](CC(=O)O)C(=O)CNC[C@H](C)NC(=O)c1nc[nH]c1C(=O)N[C@@H](CC(=O)O)C(=O)O | n | n | n | n | n | n | x | x
O=C1NC(=Nc2ccccc2)S/C1=C\c1ccccc1 | n | n | n | n | n | 24 | n | n
Cc1cn([C@H]2C[C@H](O)[C@@H](CNC=O)O2)c(=O)[nH]c1=O | x | n | x | x | x | x | x | x
COc1ccc(/C=N/Nc2cc(C)nc3ccc(Br)cc23)cc1 | n | n | n | n | n | 21 | n | n
C[C@H]1CN([C@@H](C)CO)C(=O)CCCn2nncc2CO[C@H]1CN(C)C(=O)C1CCCCC1 | x | n | x | x | x | x | x | x
Oc1cccc(Nc2c3ccccc3nc3ccccc23)c1 | n | n | n | n | n | n | x | x
CCc1ccc(C(=O)COC(=O)CNC(=O)Cc2ccccc2)cc1 | n | n | n | n | n | n | x | x
C[C@H](CO)N1C[C@H](C)[C@@H](CN(C)Cc2ccc(Cl)c(Cl)c2)OCc2cnnn2CCCC1=O | x | n | x | x | x | x | x | x
CNC(=O)/C(C#N)=C/c1ccc(-c2ccc(OC)cc2[N+](=O)[O-])o1 | n | n | n | n | n | 19 | n | n
O=C(C[C@H]1C/C=C\C[C@H](NC(=O)OCC2c3ccccc3-c3ccccc32)C(=O)O[C@H](c2ccccc2)CNC1=O)N[C@H](CO)Cc1ccccc1 | n | n | n | n | 21 | 239 | n | n
CN(C)CCCN(C(=O)c1ccc(S(=O)(=O)N2CCCCCC2)cc1)c1nc2c(F)cc(F)cc2s1 | n | n | n | n | n | 55 | 111 | n
